Test results: ChEMBL document CHEMBL1155077, “Kinesin spindle protein (KSP) inhibitors. 9. Discovery of (2S)-4-(2,5-difluorophenyl)-n-[(3R,4S)-3-fluoro-1-methylpiperidin-4-yl]-2-(hydroxymethyl)-N-methyl-2-phenyl-2,5-dihydro-1H-pyrrole-1-carboxamide (MK-0731) for the treatment of taxane-refractory cancer” (J Med Chem, 2008)

Key:
[1] = Inhibition of human KSP
[2] = Dissociation constant, pKa by Sirius GLpKa titrator; type: physicochemical
Method in brief: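 Potentiometric pKa measured on a Sirius GLpKa titrator; mean of n = 3 determinations unless marked as a single determination.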

A2780 [3] = assay: Induction of mitotic arrest in human A2780 cells expressing MDR1 after 16 hrs; type: functional, cell-based; details: A2780, 16 h
[4] = Inhibition of human KSP in presence of 30% mouse serum
Method in brief: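 KSP ATPase assay as the primary one (0.25 nM KSP motor domain, microtubules, 1 mM ATP, pH 6.8, 3 h at RT, quinaldine red phosphate read-out), run with 30% mouse serum dialysed against reaction buffer (12-14 kDa cutoff). Mean of at least 3 experiments unless noted.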

A2780 [5] = assay: Induction of mitotic arrest in human A2780 cells […] clr:NU/NU-nuBR mouse assessed as minimum plasma concentration required to induce maximum mitotic arrest after 22 hrs; type: functional
[6] = biological target: Voltage-gated inwardly rectifying potassium channel KCNH2 (Homo sapiens, UniProt Q12809)
Chain of Voltage-gated inwardly rectifying potassium channel KCNH2 (Q12809 whole entry): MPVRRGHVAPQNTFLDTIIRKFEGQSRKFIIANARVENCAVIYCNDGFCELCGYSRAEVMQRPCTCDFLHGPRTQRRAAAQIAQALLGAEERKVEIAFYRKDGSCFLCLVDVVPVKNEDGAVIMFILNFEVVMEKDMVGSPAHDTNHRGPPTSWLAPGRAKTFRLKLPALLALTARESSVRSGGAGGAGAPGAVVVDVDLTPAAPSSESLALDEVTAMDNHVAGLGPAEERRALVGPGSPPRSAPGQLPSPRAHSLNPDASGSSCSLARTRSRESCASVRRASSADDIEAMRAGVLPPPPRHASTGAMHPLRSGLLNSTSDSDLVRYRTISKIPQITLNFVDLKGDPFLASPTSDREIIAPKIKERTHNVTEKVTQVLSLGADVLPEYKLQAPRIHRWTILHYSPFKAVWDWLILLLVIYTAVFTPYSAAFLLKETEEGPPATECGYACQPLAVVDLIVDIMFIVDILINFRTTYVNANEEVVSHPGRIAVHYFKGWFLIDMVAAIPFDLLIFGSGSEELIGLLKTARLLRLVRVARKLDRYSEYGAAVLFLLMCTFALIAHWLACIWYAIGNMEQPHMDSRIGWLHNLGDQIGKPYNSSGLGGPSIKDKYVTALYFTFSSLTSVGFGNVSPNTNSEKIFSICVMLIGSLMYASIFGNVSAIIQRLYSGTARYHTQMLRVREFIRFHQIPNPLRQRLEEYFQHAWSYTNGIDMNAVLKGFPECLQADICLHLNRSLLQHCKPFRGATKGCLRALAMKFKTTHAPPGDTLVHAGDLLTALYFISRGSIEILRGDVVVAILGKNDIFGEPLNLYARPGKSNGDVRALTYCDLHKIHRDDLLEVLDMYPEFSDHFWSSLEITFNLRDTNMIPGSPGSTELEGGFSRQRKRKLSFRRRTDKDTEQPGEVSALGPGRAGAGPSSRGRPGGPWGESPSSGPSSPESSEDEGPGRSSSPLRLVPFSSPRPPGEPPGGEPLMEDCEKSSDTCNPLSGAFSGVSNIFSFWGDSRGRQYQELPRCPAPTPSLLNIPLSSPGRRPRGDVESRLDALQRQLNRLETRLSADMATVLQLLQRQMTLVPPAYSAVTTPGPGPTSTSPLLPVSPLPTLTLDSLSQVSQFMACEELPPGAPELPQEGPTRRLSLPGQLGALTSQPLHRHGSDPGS

[7] = Ratio of IC50 for induction of mitotic arrest in human […] to IC50 for induction of mitotic arrest in […] human KB-V-1 cells; type: functional
Method in brief: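 Phospho-nucleolin mitotic-arrest assay in parental KB-3-1 and MDR1-overexpressing KB-V-1 cells (>500-fold higher MDR1 mRNA). Cells were treated in triplicate for 16 h across 10 000 to 0.1 nM (11-point, half-log series; 0.1% DMSO final). Total nucleolin was bead-captured from lysates and phospho-nucleolin detected by TG3 antibody plus a ruthenium-labelled secondary. Ratio = IC50 (KB-V-1) / IC50 (KB-3-1).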

Rattus norvegicus [8] = assay: AUC in rat at 1 mg/kg, iv; type: ADME, organism-based, Plasma; design: dose 1 mg/kg, route intravenous; details: in vivo
Rattus norvegicus [9] = assay: AUC in rat at 4 mg/kg, iv; type: ADME, organism-based, Plasma; design: dose 4 mg/kg, route intravenous; details: in vivo
Rattus norvegicus [10] = assay: AUC in rat at 12 mg/kg, iv; type: ADME, organism-based, Plasma; design: dose 12 mg/kg, route intravenous; details: in vivo

Compound	IC50 [1] [nM]	pKa [2]	EC50 (A2780 [3]) [nM]	EC90 (A2780 [5]) [nM]	also measured
CN(C(=O)N1CC(c2cc(F)ccc2F)=C[C@@]1(CO)c1ccccc1)C1CCNCC1	7.4	9.8			
CC(=O)O[C@H]1C(=O)[C@@]2(C)[C@H]([C@H](OC(=O)c3ccccc3)[C@]3(O)C[C@H](OC(=O)[C@H](O)[C@@H](NC(=O)c4ccccc4)c4ccccc4)C(C)=C1C3(C)C)[C@]1(OC(C)=O)CO[C@@H]1C[C@@H]2O [PACLITAXEL]	0.5		> 10000		
CN(C)C(=O)N1CC(c2cc(F)ccc2F)=C[C@@]1(CC[C@@H](N)C(F)F)c1ccccc1	5		22.5	1425	IC50 [4]: 84.2 nM; IC50 [6]: 15900 nM
CN(C)C(=O)N1CC(c2cc(F)ccc2F)=C[C@@]1(CO)c1ccccc1	78				
CN(C(=O)N1CC(c2cc(F)ccc2F)=C[C@@]1(CO)c1ccccc1)C1CCN(CC(F)F)CC1	34.1	4.9			
CN1CCC(N(C)C(=O)N2CC(c3cc(F)ccc3F)=C[C@@]2(CO)c2ccccc2)CC1	6.2	8.8	5.6	125	IC50 [4]: 29.1 nM
CN(C(=O)N1CC(c2cc(F)ccc2F)=C[C@@]1(CO)c1ccccc1)C1CCN(CC2CC2)CC1	5.1	9.1			
CN1CC[C@H](N(C)C(=O)N2CC(c3cc(F)ccc3F)=C[C@@]2(CO)c2ccccc2)[C@@H](F)C1	11.5	6.6	16.5		Ratio [7]: 2.4; IC50 [6]: 36900 nM
CN1CC[C@@H](N(C)C(=O)N2CC(c3cc(F)ccc3F)=C[C@@]2(CO)c2ccccc2)[C@@H](F)C1	13.3		13.8		Ratio [7]: 4.8
CN1CC[C@@H](N(C)C(=O)N2CC(c3cc(F)ccc3F)=C[C@@]2(CO)c2ccccc2)[C@H](F)C1	11.9		37.6		Ratio [7]: 2.9
CN(C(=O)N1CC(c2cc(F)ccc2F)=C[C@@]1(CO)c1ccccc1)C1CCN(CCF)CC1	5	7.6	4.8	100	IC50 [4]: 38.8 nM; AUC (Rattus norvegicus [8]): 0.5 µM·h; AUC (Rattus norvegicus [9]): 2.5 µM·h; AUC (Rattus norvegicus [10]): 9.5 µM·h
CN(C(=O)N1CC(c2cc(F)ccc2F)=C[C@@]1(CO)c1ccccc1)C1CCN(C2CC2)CC1	5.9	7.5			
CN1CCC(N(C)C(=O)N2CC(c3cc(F)ccc3F)=C[C@H]2c2ccccc2)CC1	4			400	
